Compound activity from PubChem BioAssay.
CSC inhib = cancer stem cell viability inhibitors, primary screen, luminescence; AID 2717, 2010; cancer stem cell-like cells viability; actives 1.1% (n = 300,000); inhibition, % at 7.5 µM; in the data active means inhibition above about 75%; tested in HMLE shEcad cells
TMEM16A inh = TMEM16A chloride channel inhibitors, primary screen, cell-based, HTS; AID 588511, 2011; Anoctamin-1 (Mus musculus), Q8BHY3; HEK293 TMEM16A/YFP iodide influx fluorescence, ionomycin; normalized B-score (activity score, 25-100; higher = stronger inhibition) at 10 µM; actives 1.2% (n = 310,000);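 active means ratio plate-corrected score three or more library SD toward inhibition, starting fluorescence score within five deviations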;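 further: score derived from kinetic fluorescence span divided by baseline fluorescence per well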
Target sequence (Q8BHY3 whole entry, looked up): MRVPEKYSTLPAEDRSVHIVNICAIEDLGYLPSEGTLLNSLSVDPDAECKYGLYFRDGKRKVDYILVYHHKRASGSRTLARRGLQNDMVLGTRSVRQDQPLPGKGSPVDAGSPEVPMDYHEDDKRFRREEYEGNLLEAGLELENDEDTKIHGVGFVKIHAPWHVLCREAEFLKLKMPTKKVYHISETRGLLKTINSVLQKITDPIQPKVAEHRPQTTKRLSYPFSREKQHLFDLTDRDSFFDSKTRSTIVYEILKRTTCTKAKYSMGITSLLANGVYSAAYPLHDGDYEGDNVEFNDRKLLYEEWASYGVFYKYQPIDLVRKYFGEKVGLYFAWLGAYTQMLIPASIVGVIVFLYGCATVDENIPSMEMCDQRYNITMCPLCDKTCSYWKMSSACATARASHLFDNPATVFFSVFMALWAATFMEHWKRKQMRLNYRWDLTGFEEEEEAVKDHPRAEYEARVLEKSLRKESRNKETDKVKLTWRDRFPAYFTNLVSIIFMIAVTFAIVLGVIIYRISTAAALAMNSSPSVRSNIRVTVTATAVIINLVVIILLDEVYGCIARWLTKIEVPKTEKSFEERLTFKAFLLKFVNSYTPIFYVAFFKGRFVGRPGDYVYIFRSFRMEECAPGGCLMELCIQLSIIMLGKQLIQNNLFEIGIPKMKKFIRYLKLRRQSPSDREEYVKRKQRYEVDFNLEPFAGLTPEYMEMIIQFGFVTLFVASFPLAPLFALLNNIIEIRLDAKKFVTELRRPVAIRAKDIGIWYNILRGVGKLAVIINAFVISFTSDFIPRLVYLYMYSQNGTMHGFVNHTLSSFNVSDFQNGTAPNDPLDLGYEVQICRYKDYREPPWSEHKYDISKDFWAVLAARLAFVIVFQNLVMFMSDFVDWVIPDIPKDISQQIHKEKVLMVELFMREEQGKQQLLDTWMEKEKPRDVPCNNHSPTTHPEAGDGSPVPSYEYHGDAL
MC4R antag cAMP = MC4R antagonists of cAMP signaling, primary screen, cell-based, TR-FRET, antagonist arm of biased-ligand search | MC4R-expressing cells, MTII-stimulated cAMP, LANCE TR-FRET | inhibition, % at 6.5 µM | actives 0.48% (n = 360,000) | AID 540295, 2011;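 active means inhibition above its plate's cutoff, the mean of tested wells on that plate plus 3 SD, cut at about 29% in these data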;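 further: 0% = Melanotan II alone and 100% = Melanotan II plus saturating MCL0020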
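System – human MC4R-expressing U2OS cells · Also added – Melanotan II · Dosing – one concentration, 6.5 µM nominal · Timing – 30-min compound, 1-h challenge, 1-h detection, room temperature · Measured by – Eu-cAMP/anti-cAMP TR-FRET, emission 671 nm · Replicates – singlicate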
MC4R barr agon = MC4R agonists recruiting beta-arrestin, primary screen, cell-based, luminescence, agonist arm of biased-ligand search. Melanocortin receptor 4 (Homo sapiens), P32245. U2OS MC4R beta-arrestin complementation; percent of melanotan II response, DMSO zero. activation, % at 8.9 µM. actives 0.98% (n = 360,000);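 active means activation above a per-plate cutoff, the mean activation of sample wells on that plate plus 3 SD, cut at about 8% in these data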
ANO1 activ = TMEM16A chloride channel activators or potentiators, primary screen, cell-based, HTS | B-score at 10 µM | HEK293 TMEM16A/YFP-H148Q/I152L, iodide quench fluorescence; active compounds read low | actives 0.3% (n = 340,000) | Anoctamin-1 (Mus musculus), Q8BHY3 | AID 623877, 2012;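 active means fluorescence-ratio B-score plate-corrected deviation score at least 3 library SD below zero, with starting fluorescence score within 5 deviations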;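 further: channel opened by trigger with iodide after compound preincubation; score built on the fluorescence ratio of max minus min over baseline; more negative score means more quench and so TMEM16A activation or potentiation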
Beta cell apopt = inhibitors of cytokine-induced beta cell apoptosis, primary screen, luminescence; INS-1E cytokine-induced death, ATP luminescence, 48 h; percent of positive-control rescue, neutral wells zero; AID 435005, 2010; protection from apoptosis, % (test concentration not listed); actives 0.8% (n = 300,000);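 active means Every replicate reaches about 75%, or at least half do and their mean reaches it too, limit read from the data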;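 further: 0% = cytokine-treated negative control wells and 100% = positive control rescue; higher means more ATP so stronger rescue from cytokine killing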
* = called active by the depositor; i = inactive; · = not tested or not shown. Compounds with a hit are over-represented: about 3.8% of the library has one in this group of screens.

SMILES	CSC inhib	TMEM16A inh	MC4R antag cAMP	MC4R barr agon	ANO1 activ	Beta cell apopt
O=C(c1cc(S(=O)(=O)N2CCOCC2)ccc1F)N1CCc2ccccc21	-14.8	·	0.3	2.7	i	-4.9
Cc1ccc(S(=O)(=O)CCC(=O)c2cccc([N+](=O)[O-])c2)cc1	12.9	i	31.3*	-3.3	i	-15.0
O=C(Nc1ccc(S(=O)(=O)N2CCOCC2)cc1)c1ccc(S(=O)(=O)N2CCOCC2)cc1	0.6	i	3.5	1.9	i	-4.6
CC(C)(C)n1ncc2c(=O)n(Cc3cccc(Cn4cnc5c(cnn5C(C)(C)C)c4=O)c3F)cnc21	·	·	-1.0	-1.2	i	86.6*
NC(=O)c1ccc(NC(=O)COC(=O)c2ccc(Br)c(S(=O)(=O)N3CCOCC3)c2)cc1	·	·	6.4	0.0	i	·
NS(=O)(=O)c1ccc(CCNC(=O)CNC(=O)COc2ccccc2)cc1	4.7	i	-1.2	1.6	-4.72*	-5.0
O=c1c2c(-c3ccccc3)csc2ncn1/N=C/c1ccc(O)c([N+](=O)[O-])c1	-14.9	i	2.2	-1.3	i	-4.2
O=C(Nc1ccc(Nc2ccccc2)cc1)Nc1ccccc1Cl	100.4*	i	1.9	4.6	i	10.5
CC(C)C(=O)NC(c1cccs1)c1cc([N+](=O)[O-])c2cccnc2c1O (stereo unspecified)	104.3*	i	0.6	-4.9	i	97.3*
CCOc1cc(N2CCOCC2)c(OCC)cc1NC(=O)c1ccc(S(=O)(=O)N2CC(C)OC(C)C2)cc1 (stereo unspecified)	·	·	3.3	-1.1	i	·
CCCCn1c(SCCN2CCCCC2)nc2c1c(=O)n(C)c(=O)n2C	·	·	-5.4	1.3	·	·
COc1cccc(-c2sc3ccc(OC)cc3c2-c2ccc(OCCN(C)C)cc2)c1	103.8*	·	13.0	10.2*	i	3.2
Cc1ccc(C(=O)C(c2ccccc2)N2Cc3ccccc3C2=N)cc1 (stereo unspecified)	110.9*	100*	7.0	1.0	i	17.0
COc1ccc(CN(C)c2ncnc3sccc23)c(OC)c1OC	77.0*	i	-7.5	-2.4	i	9.6
O=C(N/N=C/c1ccc(OC(=O)c2ccccc2Br)cc1)c1ccccn1	-2.5	i	-3.9	8.9*	i	6.1
CCn1c(=O)c(C(=O)NCCc2ccccc2)c(O)c2ccccc21	94.9*	i	5.2	-2.1	i	-1.8
CCN(CC)S(=O)(=O)c1cccc(C(=O)N/N=C/c2cc(OC)c(O)c(OC)c2)c1	0.7	i	0.8	-1.9	i	1.2
Oc1ccc(CN2CCc3ccccc3C2)c2cccnc12	60.5	i	7.4	1.0	i	112.5*
Cc1ccccc1-c1cnc2c(c1)C(=O)N([C@H](C)CO)C[C@@H](C)[C@H](CN(C)C(=O)c1ccncc1)O2	·	·	1.6	-0.3	·	·
COc1cccc(CNC(=O)CCS(=O)(=O)c2ccccc2Cl)c1	-2.5	·	11.3	-1.9	i	-5.1
Oc1ccc(/C=N/Nc2ncc(Br)cn2)c(O)c1	90.8*	i	-4.2	-1.9	i	86.9*
CC(NC(=O)C1CCN(C(=O)c2ccc(F)cc2)CC1)c1ccc(-n2ccnc2)cc1 (stereo unspecified)	·	·	0.8	0.3	i	0.8
O=C(CSC1=NCCS1)Nc1ccc(F)cc1	-10.2	i	-4.5	-0.3	i	-13.3
N#Cc1ccsc1NC(=O)c1cnccn1	-8.0	i	1.3	-0.2	i	2.1
Nc1ccc(C(=O)CC(=O)Nc2ccc(Cl)cc2)cc1	27.5	i	21.7	-0.3	i	-0.4
SMILES	CSC inhib	TMEM16A inh	MC4R antag cAMP	MC4R barr agon	ANO1 activ	Beta cell apopt
Cc1nc(-c2ccc(Cl)cc2)sc1C1(C)CC(c2ccc(F)cc2)=NO1 (stereo unspecified)	20.6	i	1.5	-1.3	i	-19.3
O=C(c1cc2c(s1)CCCC2)N1CCN(CCO)CC1	-5.1	·	0.2	-2.2	i	-3.7
CCc1ccc(NC(=O)CN(c2ccc3c(c2)OCO3)S(=O)(=O)c2c(C)noc2C)cc1	-17.2	i	5.2	3.0	i	·
COc1ccc(C(=O)NCC(=O)OCC(=O)Nc2cccc(S(=O)(=O)N3CCCC3)c2)cc1	-1.4	i	3.9	0.3	i	-6.1
COC(=O)C1CN(C(=O)COc2cccc(C)c2C)c2ccccc2O1 (stereo unspecified)	-17.1	i	13.0	0.6	i	3.5
COc1ccccc1OCC(=O)N1CCN(S(=O)(=O)c2ccc(Cl)cc2)CC1	·	·	10.9	-1.2	i	·
COc1ccc(OC)c(Nc2nc(-c3ccncc3)nc3ccccc23)c1	42.0	i	11.4	12.6*	i	12.9
CC(=O)N1CCc2cc(NC(=O)C3(C)CCN3Cc3ccccc3Cl)ccc21 (stereo unspecified)	·	·	-1.1	-0.7	·	·
Cc1nc2ccc(NC(=O)c3cc([N+](=O)[O-])cc([N+](=O)[O-])c3Cl)cc2s1	54.1	i	23.0	-3.5	-5.71*	-0.3
Cn1cc(-c2ccc(C(=O)Nc3cccc(Oc4ccccc4)c3)c3occc23)cn1	·	·	6.8	9.2*	·	·
Oc1ccccc1Nc1nc(NCc2ccco2)c2ccccc2n1	·	i	19.3	2.4	i	18.4
CCCn1c(N)c(N(CCOC)C(=O)c2cccc(S(=O)(=O)N3CCCc4ccccc43)c2)c(=O)[nH]c1=O	-2.1	i	-0.1	-2.8	i	-3.6
N/C(=N\N=C/c1ccc(Br)cc1)N/N=C\c1ccc(Br)cc1	102.5*	i	2.9	7.4	i	2.3
CC(C)=CCc1c(O)cc2oc3c(CC=C(C)C)c(O)c(O)c(CC=C(C)C)c3c(=O)c2c1O	2.9	100*	7.6	2.1	i	·
Cn1cnc([N+](=O)[O-])c1Sc1ccc(Br)cc1	11.0	i	-1.6	-1.7	i	-22.6
CCN1CCN(CCNC(=O)c2ccc3c(c2)N(Cc2ccc(F)cc2)C(=O)/C(=C/c2ccccc2)S3)CC1	103.2*	i	10.1	0.7	i	15.5
CCN(Cc1ccccc1)S(=O)(=O)c1ccc(S(=O)(=O)N(Cc2cccc(OC)c2)CC2CCCO2)cc1 (stereo unspecified)	5.8	25*	12.3	1.9	i	6.7
O=C(Nc1ccc(Cl)cc1F)C1CCCN(C2=NS(=O)(=O)c3ccccc32)C1 (stereo unspecified)	·	·	-1.0	0.3	i	·
O=C(Nc1ccc(OC(F)(F)F)cc1)Nc1cccc([N+](=O)[O-])c1	·	i	-14.3	-1.1	i	101.9*
O=C(Nc1nc(-c2ccc(F)cc2)cs1)c1ccc(N2C(=O)CCC2=O)cc1	-11.1	i	17.5	3.8	i	·
O=C(N/N=C\c1c(O)ccc2ccccc12)c1ccc(S(=O)(=O)N2CCCCC2)cc1	100.2*	i	-0.5	0.1	i	96.7*
COc1ccc(-c2csc(C(NC(C)=O)c3ccccc3)n2)cn1 (stereo unspecified)	·	·	6.3	-1.5	·	·
